In ChEMBL document CHEMBL3734708, “Synthesis, cytotoxicity and antiviral evaluation of new series of imidazo[4,5-g]quinoline and pyrido[2,3-g]quinoxalinone derivatives” (Eur J Med Chem, 2015):

Test system: Human immunodeficiency virus 1
Assay: Antiviral activity against HIV-1 3B infected in human MT4 cells assessed as protection against virus-induced cytopathic effect after 4 days by MTT assay
Assay type: functional, organism-based
Details: Human immunodeficiency virus 1, 3B, MT4, 96 h
Method in brief: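 MT-4 cells (1 × 10^4/well in RPMI) with or without serial compound dilutions, infected with HIV-1 at 100 CCID50 (m.o.i. 0.01). After 4 days at 37 °C, protection from cytopathogenicity read by MTT. EC50 by linear regression versus untreated controls; mean of three independent determinations.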

| Structure (SMILES) | EC50 [µM] |
| --- | --- |
| c1ccc(Cc2nc3cc4cccnc4cc3n2CC2CCCCC2)cc1 | > 10 |
| O=c1[nH]c2cc3cccnc3c(Cl)c2nc1-c1cccs1 | > 100 |
| CCCn1c(-c2ccccc2)nc2cc3cccnc3cc21 | > 62 |

Test system: Human alphaherpesvirus 1
Assay: Antiviral activity against HSV-1 KOS ATCC VR- 1493 infected in african green monkey Vero-76 cells after 3 days by plaque reduction assay
Assay type: functional, organism-based
Details: Human alphaherpesvirus 1, KOS ATCC VR1493, Vero 76, 72 h

| Structure (SMILES) | EC50 [µM] |
| --- | --- |
| c1ccc(Cc2nc3cc4cccnc4cc3n2CC2CCCCC2)cc1 | > 25 |
| O=c1[nH]c2cc3cccnc3c(Cl)c2nc1-c1cccs1 | > 100 |
| CCCn1c(-c2ccccc2)nc2cc3cccnc3cc21 | > 90 |

Test system: not listed separately
Assay: Selectivity index, ratio of CC50 for human GS4.1 cells to EC50 for Hepatitis C virus genotype 1b replicon infected in human GS4.1 cells
Assay type: toxicity, cell-based
Details: read-out: Ratio CC50/EC50
Method in brief: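 Replicon GS4.1 cells 7.5 × 10^3/well with twofold dilutions (top 75 µM), 72 h at 37 °C. Replication measured by NS4A ELISA (anti-NS4A A-236, peroxidase conjugate, phenylenediamine, A492), with EC50 by four-parameter sigmoidal fit. CC50 from CellTiter 96 AQueous One in the same cells. Index taken as CC50/EC50.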

| Structure (SMILES) | selectivity ratio |
| --- | --- |
| O=c1[nH]c2cc3cccnc3c(Cl)c2nc1-c1cccs1 | 3 |

Test system: not listed separately
Assay: Cytotoxicity against MDBK cells assessed as reduction in cell viability after 72 hrs by MTT assay
Assay type: cell-based, Bos taurus
Details: cattle
Method in brief: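 MDBK cells seeded at 6 × 10^5 cells/mL in MEM-E with L-glutamine, 1 mM sodium pyruvate, kanamycin and 10% horse serum. Mock-infected cultures held with serial compound dilutions at 37 °C, 5% CO2. MTT viability read after 72 h. 50% cytotoxic concentration from linear regression as % of untreated controls. Three independent determinations.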

| Structure (SMILES) | CC50 at 72 h [µM] |
| --- | --- |
| c1ccc(Cc2nc3cc4cccnc4cc3n2CC2CCCCC2)cc1 | > 100 |
| O=c1[nH]c2cc3cccnc3c(Cl)c2nc1-c1cccs1 | > 100 |
| CCCn1c(-c2ccccc2)nc2cc3cccnc3cc21 | > 100 |

Test system: Bovine viral diarrhea virus 1
Assay: Antiviral activity against BVDV NADL ATCC VR-534 infected in MDBK cells assessed as protection against virus-induced cytopathic effect after 3 or 4 days by MTT assay
Assay type: functional, organism-based
Details: Bovine viral diarrhea virus isolates and strains, NADL ATCC VR-534, MDBK
Method in brief: (§1)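 BHK-21 (YFV, Reo-1) or MDBK (BVDV) cells seeded at 5 × 10^4 or 3 × 10^4 cells/well and grown overnight to confluence. Monolayers infected at m.o.i. 0.01 in maintenance medium (MEM-Earle, 0.5% inactivated FBS). Serial compound dilutions added 2 h after infection; 37 °C for 3-4 days. Viability read by MTT. EC50 by linear regression versus untreated controls; mean of three determinations.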

| Structure (SMILES) | EC50 [µM] |
| --- | --- |
| c1ccc(Cc2nc3cc4cccnc4cc3n2CC2CCCCC2)cc1 | 10 |
| O=c1[nH]c2cc3cccnc3c(Cl)c2nc1-c1cccs1 | 6 |
| CCCn1c(-c2ccccc2)nc2cc3cccnc3cc21 | > 100 |

Test system: Yellow fever virus
Assay: Antiviral activity against YFV 17-D vaccine (Stamaril Pasteur J07B01) infected in BHK21 cells assessed as protection against virus-induced cytopathic effect after 3 or 4 days by MTT assay
Assay type: functional, organism-based
Details: BHK-21
Method in brief: as §1

| Structure (SMILES) | EC50 [µM] |
| --- | --- |
| c1ccc(Cc2nc3cc4cccnc4cc3n2CC2CCCCC2)cc1 | > 71 |
| O=c1[nH]c2cc3cccnc3c(Cl)c2nc1-c1cccs1 | > 100 |
| CCCn1c(-c2ccccc2)nc2cc3cccnc3cc21 | > 100 |

Test system: Human poliovirus 1 strain Sabin
Assay: Antiviral activity against Human poliovirus 1 strain Sabin 1 virus infected in african green monkey Vero-76 cells after 2 days by plaque reduction assay
Assay type: functional, organism-based
Details: Enterovirus C, 1, Vero 76, 48 h

| Structure (SMILES) | EC50 [µM] |
| --- | --- |
| c1ccc(Cc2nc3cc4cccnc4cc3n2CC2CCCCC2)cc1 | > 25 |
| O=c1[nH]c2cc3cccnc3c(Cl)c2nc1-c1cccs1 | > 100 |
| CCCn1c(-c2ccccc2)nc2cc3cccnc3cc21 | > 90 |

Test system: Mammalian orthoreovirus 1
Assay: Antiviral activity against Reovirus 1 ATCC VR- 214 infected in BHK21 cells assessed as protection against virus-induced cytopathic effect after 3 or 4 days by MTT assay
Assay type: functional, cell-based
Details: Mammalian orthoreovirus 1, ATCC VR- 214, BHK-21
Method in brief: as §1

| Structure (SMILES) | EC50 [µM] |
| --- | --- |
| c1ccc(Cc2nc3cc4cccnc4cc3n2CC2CCCCC2)cc1 | > 71 |
| O=c1[nH]c2cc3cccnc3c(Cl)c2nc1-c1cccs1 | > 100 |
| CCCn1c(-c2ccccc2)nc2cc3cccnc3cc21 | > 100 |

Test system: Coxsackievirus B5
Assay: Antiviral activity against CVB-5 virus Faulkner ATCC VR-185 infected in african green monkey Vero-76 cells after 3 days by plaque reduction assay
Assay type: functional, organism-based
Details: Enterovirus B, Faulkner ATCC VR-185, Vero 76, 72 h

| Structure (SMILES) | EC50 [µM] |
| --- | --- |
| c1ccc(Cc2nc3cc4cccnc4cc3n2CC2CCCCC2)cc1 | > 25 |
| O=c1[nH]c2cc3cccnc3c(Cl)c2nc1-c1cccs1 | > 100 |
| CCCn1c(-c2ccccc2)nc2cc3cccnc3cc21 | 13 |

Test system: not listed separately
Assay: Cytotoxicity against human MT4 cells assessed as reduction in cell proliferation after 96 hrs by MTT assay
Assay type: cell-based
Details: not given
Method in brief: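 MT-4 cells in exponential growth seeded at 1 × 10^5 cells/mL in RPMI-1640 with 10% FBS and penicillin/streptomycin. Cultured with serial compound dilutions at 37 °C, 5% CO2. MTT viability after 96 h. CC50 by linear regression against untreated controls. Mean of three independent determinations.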

| Structure (SMILES) | CC50 at 96 h [µM] |
| --- | --- |
| c1ccc(Cc2nc3cc4cccnc4cc3n2CC2CCCCC2)cc1 | 10 |
| O=c1[nH]c2cc3cccnc3c(Cl)c2nc1-c1cccs1 | > 100 |
| CCCn1c(-c2ccccc2)nc2cc3cccnc3cc21 | 62 |

Test system: Vaccinia virus
Assay: Antiviral activity against VV Elstree ATCC VR-1549 infected in african green monkey Vero-76 cells after 3 days by plaque reduction assay
Assay type: functional, organism-based
Details: Orthopoxvirus vaccinia, Elstree ATCC VR-1549, Vero 76, 72 h

| Structure (SMILES) | EC50 [µM] |
| --- | --- |
| c1ccc(Cc2nc3cc4cccnc4cc3n2CC2CCCCC2)cc1 | > 25 |
| O=c1[nH]c2cc3cccnc3c(Cl)c2nc1-c1cccs1 | > 100 |
| CCCn1c(-c2ccccc2)nc2cc3cccnc3cc21 | > 90 |

Test system: Respiratory syncytial virus
Assay: Antiviral activity against RSVA2 ATCC VR-1540 infected in african green monkey Vero-76 cells after 5 days by plaque reduction assay
Assay type: functional, organism-based
Details: human respiratory syncytial virus, A2 ATCC VR-1540, Vero 76, 120 h

| Structure (SMILES) | EC50 [µM] |
| --- | --- |
| c1ccc(Cc2nc3cc4cccnc4cc3n2CC2CCCCC2)cc1 | > 25 |
| O=c1[nH]c2cc3cccnc3c(Cl)c2nc1-c1cccs1 | > 100 |
| CCCn1c(-c2ccccc2)nc2cc3cccnc3cc21 | > 90 |

Test system: not listed separately
Assay: Cytotoxicity against african green monkey Vero 76 cells assessed as reduction in cell viability after 48 to 96 hrs by MTT assay
Assay type: cell-based
Details: chlorocebus sabaeus
Method in brief: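 Vero-76 cells plated at 4 × 10^5 cells/mL in D-MEM with L-glutamine, kanamycin and 10% FBS. Incubated with serial dilutions of test compounds at 37 °C, 5% CO2 for 48-96 h. Viability by MTT. CC50 by linear regression relative to untreated cells. Mean of three independent runs.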

| Structure (SMILES) | CC50 [µM] |
| --- | --- |
| c1ccc(Cc2nc3cc4cccnc4cc3n2CC2CCCCC2)cc1 | 25 |
| O=c1[nH]c2cc3cccnc3c(Cl)c2nc1-c1cccs1 | > 100 |
| CCCn1c(-c2ccccc2)nc2cc3cccnc3cc21 | 90 |

Test system: not listed separately
Assay: Cytotoxicity against human GS4.1 cells assessed as reduction in cell viability after 72 hrs by Cell Titer 96 aqueous one solution cell proliferation assay
Assay type: cell-based
Details: not given
Method in brief: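 GS4.1 cells (Huh-7 carrying an HCV genotype 1b replicon, grown with 0.5 mg/mL G418) seeded at 7.5 × 10^3 cells/well with twofold serial dilutions, top 75 µM. Incubated 72 h at 37 °C, 5% CO2. Viability by CellTiter 96 AQueous One. CC50 from % cytotoxicity vs concentration.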

| Structure (SMILES) | CC50 at 72 h [µM] |
| --- | --- |
| O=c1[nH]c2cc3cccnc3c(Cl)c2nc1-c1cccs1 | 21 |

Test system: Vesicular stomatitis virus
Assay: Antiviral activity against VSV Indiana ATCC VR-158 infected in african green monkey Vero-76 cells after 2 days by plaque reduction assay
Assay type: functional, organism-based
Details: Indiana ATCC VR-158, Vero 76, 48 h

| Structure (SMILES) | EC50 [µM] |
| --- | --- |
| c1ccc(Cc2nc3cc4cccnc4cc3n2CC2CCCCC2)cc1 | > 25 |
| O=c1[nH]c2cc3cccnc3c(Cl)c2nc1-c1cccs1 | > 100 |
| CCCn1c(-c2ccccc2)nc2cc3cccnc3cc21 | > 90 |

Test system: not listed separately
Assay: Cytotoxicity against BHK21 cells assessed as reduction in cell viability after 72 hrs by MTT assay
Assay type: cell-based, Mesocricetus auratus, BHK-21
Details: hamster
Method in brief: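 BHK cells seeded at 1 × 10^6 cells/mL in MEM-E with L-glutamine, 1 mM sodium pyruvate, kanamycin and 10% FBS. Mock-infected cells exposed to serial dilutions of compound at 37 °C, 5% CO2, run in parallel with the antiviral assays. Viability by MTT at 72 h. CC50 by linear regression vs untreated controls. Mean of three independent determinations.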

| Structure (SMILES) | CC50 at 72 h [µM] |
| --- | --- |
| c1ccc(Cc2nc3cc4cccnc4cc3n2CC2CCCCC2)cc1 | 71 |
| O=c1[nH]c2cc3cccnc3c(Cl)c2nc1-c1cccs1 | > 100 |
| CCCn1c(-c2ccccc2)nc2cc3cccnc3cc21 | > 100 |

Test system: not listed separately
Assay: Selectivity index, ratio of CC50 for MDBK cells to EC50 for BVDV infected in MDBK cells
Details: not given

| Structure (SMILES) | Ratio CC50/EC50 |
| --- | --- |
| O=c1[nH]c2cc3cccnc3c(Cl)c2nc1-c1cccs1 | >16 |

Test system: Hepatitis C virus
Assay: Antiviral activity against Hepatitis C virus genotype 1b replicon infected in human GS4.1 cells assessed as protection against virus-induced cytopathic effect after […] by ELISA
Assay type: functional, organism-based, Hepacivirus hominis
Details: not given
Method in brief: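 Huh-7 cells carrying the genotype 1b replicon (GS4.1) seeded at 7.5 × 10^3 cells/well in twofold serial compound dilutions (top 75 µM). Replicon-free Huh-7 served as negative control. 72 h at 37 °C. Fixed in acetone-methanol; NS4A ELISA with mouse monoclonal A-236, peroxidase anti-mouse IgG and phenylenediamine; absorbance at 492 nm. EC50 by four-parameter sigmoidal regression of % inhibition.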

| Structure (SMILES) | EC50 [µM] |
| --- | --- |
| O=c1[nH]c2cc3cccnc3c(Cl)c2nc1-c1cccs1 | 7.5 |
